Data taken from ChEMBL document CHEMBL1145210, “Novel cyano- and N-isopropylamidino-substituted derivatives of benzo[b]thiophene-2-carboxanilides and benzo[b]thieno[2,3-c]quinolones: synthesis, photochemical synthesis, crystal structure determination, and antitumor evaluation. 2” (J Med Chem, 2005).
pIC50: −log10 of the molar value.

Experiments:
[1] = In vitro Inhibition on growth of human Hep 2 laryngeal carcinoma cell line; type: functional
Outline: (§1)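 Monolayer cultures in DMEM with 10% FBS, 2 mM L-glutamine, penicillin/streptomycin, 37 °C, 5% CO2. Cells plated on day 0 at densities set by doubling time (1 × 10⁴/mL HeLa, Hep-2, MiaPaCa-2, SW 620; 2 × 10⁴/mL MCF-7; 3 × 10⁴/mL WI 38). Compound added at five 10-fold dilutions (10^-8 to 10^-4 mol/L) for 72 h. MTT read at 570 nm, converted to percentage growth versus time-zero and untreated controls. Quadruplicate points, three experiments. IC50 by linear regression.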

MIA PaCa-2 [2] = assay: In vitro Inhibition on growth of human MiaPaCa-2 pancreatic carcinoma cell line; type: functional, cell-based; outline: as §1
[3] = In vitro Inhibition on growth of human WI 38 diploid fibroblast cell line; type: functional, cell-based; outline: as §1
MCF7 = assay: In vitro Inhibition on growth of human MCF 7 breast carcinoma cell line; type: functional, cell-based; outline: as §1
SW-620 [4] = assay: In vitro Inhibition on growth of human SW 620 colon carcinoma cell line; type: functional, cell-based; outline: as §1
HeLa [5] = assay: In vitro Inhibition on growth of human HeLa cervical carcinoma cell line; type: functional, cell-based; outline: as §1
SW-620 [6] = assay: Percentage of apoptosis induced by compound in SW 620 cell line at 5 uM concentration after 72 h; type: functional, Homo sapiens
Outline: (§2)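 Annexin-V assay after 72 h exposure to 5 or 10 µM. Cells washed with PBS, pelleted, and stained with Annexin-V-fluorescein plus propidium iodide in Hepes buffer. Scored by fluorescence microscopy: Annexin-V-positive cells counted as apoptotic, Annexin-V/PI double-positive as necrotic. Apoptotic fraction given as percentage of total cells.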

HeLa [7] = assay: Percentage of apoptosis induced by compound in HeLa cell line after at 10 uM concentration 72 h; type: functional, Homo sapiens; outline: as §2
HeLa [8] = assay: Percentage of apoptosis induced by compound in HeLa cell line after at 5 uM concentration 72 h; type: functional, Homo sapiens; outline: as §2
MIA PaCa-2 [9] = assay: Percentage of apoptosis induced by compound in MiaPaCa-2 cell line at 5 uM concentration after 72 h; type: functional, Homo sapiens; outline: as §2
SW-620 [10] = assay: Percentage of apoptosis induced by compound in SW 620 cell line at 10 uM concentration after 72 h; type: functional, Homo sapiens; outline: as §2
MIA PaCa-2 [11] = assay: Percentage of apoptosis induced by compound in MiaPaCa-2 cell line at 10 uM concentration after 72 h; type: functional, Homo sapiens; outline: as §2

| SMILES | pIC50 [1] | pIC50 (MIA PaCa-2 [2]) | pIC50 [3] | pIC50 (MCF7) | pIC50 (SW-620 [4]) | pIC50 (HeLa [5]) | Apoptosis (SW-620 [6]) | Apoptosis (HeLa [7]) | Apoptosis (HeLa [8]) | Apoptosis (MIA PaCa-2 [9]) | Apoptosis (SW-620 [10]) | Apoptosis (MIA PaCa-2 [11]) |
| --- | --- | --- | --- | --- | --- | --- | --- | --- | --- | --- | --- | --- |
| CC(C)/N=C(/N)c1ccc2c(c1)sc1c(O)nc3ccccc3c12 | 4.68 | 4.74 | 4.43 | 4.67 | 5.42 | 4.31 |  |  |  |  |  |  |
| Cc1ccc2c(c1)sc1c(O)nc3ccc(/C(N)=N\C(C)C)cc3c12 | 5.07 | 5.22 | 4.73 | 5.27 | 5.12 | 5.37 | 15% | 8% | 6% | 3% | 16% | 17% |
| CC(C)/N=C(/N)c1ccc(NC(=O)c2sc3cc(Br)ccc3c2Cl)cc1 | 5.63 | 5.45 | 5.52 | 5.60 | 5.41 | 5.67 |  |  |  |  |  |  |
| CC(C)/N=C(/N)c1ccc2c(Cl)c(C(=O)Nc3ccccc3)sc2c1 | 4.62 | 5.14 | 5.33 | 5.90 | 5.34 | 5.37 |  |  |  |  |  |  |
| COC(=O)c1ccc(NC(=O)c2sc3ccccc3c2Cl)cc1 | < 4.00 | < 4.00 | 4.35 | < 4.00 | < 4.00 | < 4.00 |  |  |  |  |  |  |
| Cc1ccc(NC(=O)c2sc3cc(/C(N)=N\C(C)C)ccc3c2Cl)cc1 | 5.53 | 5.29 | 5.69 | 5.14 | 5.45 | 5.63 |  |  |  |  |  |  |
| COC(=O)c1ccc2c(c1)sc1c(O)nc3ccc(C(=N)NC(C)C)cc3c12 | 4.34 | 5.25 | < 4.00 | 4.19 | 4.31 | 5.32 | 7% | 17% | 12% | 4% | 9% | 13% |
| COC(=O)c1ccc(NC(=O)c2sc3cc(C(=N)NC(C)C)ccc3c2Cl)cc1 | 5.09 | 5.15 | 5.16 | 5.63 | 5.44 | 5.25 |  |  |  |  |  |  |
| CC(C)/N=C(/N)c1ccc2nc(O)c3sc4cc(Br)ccc4c3c2c1 | 5.16 | 5.43 | 4.72 | 5.24 | 5.16 | 5.77 |  |  |  |  |  |  |
| COC(=O)c1ccc2nc(O)c3sc4cc(C(=N)NC(C)C)ccc4c3c2c1 | 4.01 | 5.16 | 5.27 | 5.25 | 5.09 | 4.80 | 6% | 15% | 13% | 6% | 7% | 14% |
| CC(C)/N=C(/N)c1ccc2c(Cl)c(C(=O)Nc3ccc(Br)cc3)sc2c1 | 5.50 | 5.60 | 5.44 | 5.58 | 5.38 | 5.52 |  |  |  |  |  |  |
| COc1ccc(NC(=O)c2sc3cc(C#N)ccc3c2Cl)cc1 | 4.32 | 4.04 | 4.63 | 4.76 | < 4.00 | 4.39 |  |  |  |  |  |  |
| Cc1ccc(NC(=O)c2sc3cc(C#N)ccc3c2Cl)cc1 | < 4.00 | < 4.00 | 6.12 | < 4.00 | < 4.00 | < 4.00 |  |  |  |  |  |  |
| CC(C)/N=C(/N)c1ccc2c(c1)sc1c(O)nc3ccc(Br)cc3c12 | 5.01 | 5.10 | 5.41 | 5.20 | 4.88 | 5.05 | 9% | 15% | 10% | 3% | 13% | 11% |
| COC(=O)c1ccc(NC(=O)c2sc3cc(C#N)ccc3c2Cl)cc1 | 4.23 | < 4.00 | 5.57 | < 4.00 | 5.34 | 4.62 | 6% | 52% | 6% | 3% | 71% | 9% |
| CC(C)/N=C(/N)c1ccc(NC(=O)c2sc3cc(/C(N)=N\C(C)C)ccc3c2Cl)cc1 | 4.17 | 4.12 | 4.06 | 4.81 | < 4.00 | 4.59 |  |  |  |  |  |  |

| SMILES | pIC50 [1] | pIC50 (MIA PaCa-2 [2]) | pIC50 [3] | pIC50 (MCF7) | pIC50 (SW-620 [4]) | pIC50 (HeLa [5]) | Apoptosis (SW-620 [6]) | Apoptosis (HeLa [7]) | Apoptosis (HeLa [8]) | Apoptosis (MIA PaCa-2 [9]) | Apoptosis (SW-620 [10]) | Apoptosis (MIA PaCa-2 [11]) |
| --- | --- | --- | --- | --- | --- | --- | --- | --- | --- | --- | --- | --- |
| CC(C)/N=C(/N)c1ccc2nc(O)c3sc4ccccc4c3c2c1 | 4.78 | 5.14 | ≤ 4.00 | 5.87 | 4.49 | 4.60 | 9% | 11% | 9% | 4% | 13% | 11% |
| COC(=O)c1ccc2c(Cl)c(C(=O)Nc3ccc(C(=N)NC(C)C)cc3)sc2c1 | 5.27 | 5.46 | 5.55 | 5.91 | 5.44 | 5.65 |  |  |  |  |  |  |
| CC(C)/N=C(/N)c1ccc2nc(O)c3sc4cc(C#N)ccc4c3c2c1 | ≤ 4.00 | 4.38 | ≤ 4.00 | < 4.00 | < 4.00 | 5.21 |  |  |  |  |  |  |
| Cc1ccc2nc(O)c3sc4cc(/C(N)=N\C(C)C)ccc4c3c2c1 | 5.07 | 5.18 | 4.72 | 5.25 | 4.64 | 5.19 |  |  |  |  |  |  |
| COC(=O)c1ccc2c(Cl)c(C(=O)Nc3ccccc3)sc2c1 | < 4.00 | < 4.00 | 4.27 | < 4.00 | 4.02 | < 4.00 |  |  |  |  |  |  |
| CC(C)/N=C(/N)c1ccc(NC(=O)c2sc3cc(C#N)ccc3c2Cl)cc1 | 4.68 | 5.06 | 4.60 | 4.62 | 5.10 | 4.65 |  |  |  |  |  |  |
| Cc1ccc2c(Cl)c(C(=O)Nc3ccc(/C(N)=N\C(C)C)cc3)sc2c1 | 5.40 | 5.35 | 5.48 | 5.46 | 5.45 | 5.52 |  |  |  |  |  |  |
| COc1ccc2c(Cl)c(C(=O)Nc3ccc(C(=N)NC(C)C)cc3)sc2c1 | 5.59 | 5.33 | 5.40 | 5.43 | 5.41 | 5.57 |  |  |  |  |  |  |
| N#Cc1ccc(NC(=O)c2sc3ccccc3c2Cl)cc1 | 5.19 | < 4.00 | 5.09 | 4.00 | < 4.00 | 6.07 |  |  |  |  |  |  |
| CC(C)/N=C(/N)c1ccc(NC(=O)c2sc3ccccc3c2Cl)cc1 | 4.82 | 5.16 | 4.44 | 5.71 | 4.56 | 4.89 |  |  |  |  |  |  |
| COc1ccc2c(c1)sc1c(O)nc3ccc(C(=N)NC(C)C)cc3c12 | 4.46 | 5.17 | 4.39 | 4.42 | 4.69 | 5.63 |  |  |  |  |  |  |
| N#Cc1ccc2c(Cl)c(C(=O)Nc3ccccc3)sc2c1 | 6.16 | < 4.00 | ≤ 4.00 | 4.07 | ≤ 4.00 | 6.46 |  |  |  |  |  |  |
| CC(C)/N=C(/N)c1ccc2c(c1)sc1c(O)nc3ccc(/C(N)=N\C(C)C)cc3c12 | < 4.00 | 4.06 | ≤ 4.00 | 4.11 | ≤ 4.00 | 4.50 |  |  |  |  |  |  |
| N#Cc1ccc2c(Cl)c(C(=O)Nc3ccc(Br)cc3)sc2c1 | < 4.00 | < 4.00 | 5.22 | < 4.00 | < 4.00 | < 4.00 |  |  |  |  |  |  |
| COc1ccc(NC(=O)c2sc3cc(C(=N)NC(C)C)ccc3c2Cl)cc1 | 5.01 | 4.65 | 4.53 | 4.76 | 5.08 | 5.23 |  |  |  |  |  |  |
